Measurements reported in publication PMC3061239 (Bioconjugate chemistry, 2010).
Each block holds one molecule with its values, some of them ahead of it.

Assays:
[1] = 5 min; cited from earlier work
[2] = MicroPET imaging, myocardial tissue time-activity curves; type: in vivo; details: male Sprague-Dawley rats
[3] = Biodistribution of [^18F]7 in rats after i.v. injection; type: in vivo, Sprague-Dawley rats; details: for Distribution, blood / Distribution, bone / Distribution, brain / Distribution, fat / Distribution, heart / Distribution, kidney / Distribution, liver / Distribution, lung / Distribution, muscle / Distribution, pancreas / Distribution, spleen: male Sprague-Dawley rats, mean ± SD
Procedure, shortened: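 Adult male Sprague-Dawley rats (170–250 g) under 2–3 % isoflurane/O2 received ~20–25 μCi/100 μL tracer (formulated in 3% HSA) via lateral tail vein. Killed at 5, 30, 60, 120 min, 4–8 rats per time; bone and fat taken only at 5 and 60 min (4 rats). Tissues weighed and gamma-counted alongside injectate standard dilution. Expressed as %ID/g, mean ± SD; Student's t-test.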

[4] = 5 min post-i.v. injection, rats

SMILES: CCCCCCCCC([18F])CCCCC1CC1CC(=O)O (racemic) [[^18F]FCPHA, trans-9-(RS)-[^18F]fluoro-3,4-(RS,RS) methyleneheptadecanoic acid]
uptake in rat myocardium [1]: approximately 1.5 %ID/gram tissue

accumulation in bone on PET images [2]: no evidence of accumulation in bone
Ratio of activity heart:blood [3, 4]: 2.55
Ratio of activity heart:skeletal muscle [3, 4]: 8.3
Uptake in heart at 30 min as percentage of the 5 min activity ([3]; 30 min post injection vs 5 min, rats): 35%
Uptake in heart relative to blood ([3]; 120 min post injection, rats): approximately 1.4 fold
Distribution, blood ([3]; 5 min post i.v. injection): 0.76 ± 0.05 %ID/gram
Distribution, blood ([3]; 30 min post i.v. injection): 0.75 ± 0.06 %ID/gram
Distribution, blood ([3]; 60 min post i.v. injection): 0.56 ± 0.06 %ID/gram
Distribution, blood ([3]; 120 min post i.v. injection): 0.26 ± 0.06 %ID/gram
metabolic defluorination (bone activity) ([3]; bone activity between 5 and 60 min, rats): no significant metabolic defluorination
Distribution, bone ([3]; 5 min post i.v. injection): 0.28 ± 0.01 %ID/gram
Distribution, bone ([3]; 60 min post i.v. injection): 0.33 ± 0.06 %ID/gram
Distribution, brain ([3]; 5 min post i.v. injection): 0.11 ± 0.01 %ID/gram
Distribution, brain ([3]; 30 min post i.v. injection): 0.13 ± 0.01 %ID/gram
Distribution, brain ([3]; 60 min post i.v. injection): 0.10 ± 0.01 %ID/gram
Distribution, brain ([3]; 120 min post i.v. injection): 0.06 ± 0.01 %ID/gram
Distribution, fat ([3]; 5 min post i.v. injection): 0.14 ± 0.02 %ID/gram
Distribution, fat ([3]; 60 min post i.v. injection): 0.17 ± 0.01 %ID/gram
Increase of activity in fat ([3]; from 5 to 60 min, rats, P = 0.04): 20%
Distribution, heart ([3]; 5 min post i.v. injection): 2.00 ± 0.44 %ID/gram
Distribution, heart ([3]; 30 min post i.v. injection): 0.72 ± 0.10 %ID/gram
Distribution, heart ([3]; 60 min post i.v. injection): 0.86 ± 0.28 %ID/gram
Distribution, heart ([3]; 120 min post i.v. injection): 0.34 ± 0.04 %ID/gram
Distribution, kidney ([3]; 5 min post i.v. injection): 1.30 ± 0.09 %ID/gram
Distribution, kidney ([3]; 30 min post i.v. injection): 1.26 ± 0.08 %ID/gram
Distribution, kidney ([3]; 60 min post i.v. injection): 1.02 ± 0.15 %ID/gram
Distribution, kidney ([3]; 120 min post i.v. injection): 0.52 ± 0.07 %ID/gram
Distribution, liver ([3]; 5 min post i.v. injection): 2.71 ± 0.37 %ID/gram
Distribution, liver ([3]; 30 min post i.v. injection): 1.39 ± 0.09 %ID/gram
Distribution, liver ([3]; 60 min post i.v. injection): 0.81 ± 0.10 %ID/gram
Distribution, liver ([3]; 120 min post i.v. injection): 0.49 ± 0.07 %ID/gram
Distribution, lung ([3]; 5 min post i.v. injection): 1.26 ± 0.32 %ID/gram
Distribution, lung ([3]; 30 min post i.v. injection): 0.87 ± 0.06 %ID/gram
Distribution, lung ([3]; 60 min post i.v. injection): 0.95 ± 0.27 %ID/gram
Distribution, lung ([3]; 120 min post i.v. injection): 0.52 ± 0.06 %ID/gram
Distribution, muscle ([3]; 5 min post i.v. injection): 0.23 ± 0.03 %ID/gram
Distribution, muscle ([3]; 30 min post i.v. injection): 0.24 ± 0.04 %ID/gram
Distribution, muscle ([3]; 60 min post i.v. injection): 0.21 ± 0.02 %ID/gram
Distribution, muscle ([3]; 120 min post i.v. injection): 0.12 ± 0.01 %ID/gram
Distribution, pancreas ([3]; 5 min post i.v. injection): 0.73 ± 0.07 %ID/gram
Distribution, pancreas ([3]; 30 min post i.v. injection): 0.50 ± 0.03 %ID/gram
Distribution, pancreas ([3]; 60 min post i.v. injection): 0.42 ± 0.04 %ID/gram
Distribution, pancreas ([3]; 120 min post i.v. injection): 0.28 ± 0.02 %ID/gram
Distribution, spleen ([3]; 5 min post i.v. injection): 0.94 ± 0.05 %ID/gram
Distribution, spleen ([3]; 30 min post i.v. injection): 0.63 ± 0.07 %ID/gram
Distribution, spleen ([3]; 60 min post i.v. injection): 0.57 ± 0.11 %ID/gram
Distribution, spleen ([3]; 120 min post i.v. injection): 0.40 ± 0.06 %ID/gram
SMILES: O=C(O)CCCCCCCCCCCCCCc1ccc(OCC[18F])cc1 [[^18F]7, 15-(4-(2-[^18F]fluoroethoxy)phenyl)pentadecanoic acid]
